Test results as given in ChEMBL document CHEMBL5303300, “EUbOPEN Chemogenomics Library - Multiplex” (2023).
Values joined by “and” are separate entries in the source; they are usually repeats but may differ in a detail not shown here. Identical values can stand only once.

System: Fibroblast
Assay: Multiplex assay against human fibroblast
Assay type: toxicity, cell-based
Details: number of replicates 2
Summary of the method: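 Per cents of healthy-nucleus cells form the tubulin, mitochondrial-mass and membrane-permeability phenotype values. Live cells were stained at seeding with Hoechst33342, BioTracker Green Microtubule Cytoskeleton Dye, MitoTracker Red and Annexin V Alexa Fluor 680. After compound addition they were imaged on a CQ1 microscope at 37°C and 5% CO2, and CellPathfinder machine-learning gating split them into Hoechst high-intensity objects or normal cells, normal cells into healthy, pyknosed or fragmented nuclei, and pyknosed cells into mitotic or apoptotic.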

[1] = 12 h, 1 µM, compound concentration 1 uM
[2] = 12 h, 10 µM, compound concentration 10 uM
[3] = 24 h, 1 µM, compound concentration 1 uM
[4] = 24 h, 10 µM, compound concentration 10 uM
[5] = 48 h, 1 µM, compound concentration 1 uM
[6] = 48 h, 10 µM, compound concentration 10 uM

## CSc1cc2c(cc1C(F)(F)F)N(C(=O)Nc1cccnc1)CC2
[1]
  Population Apoptotic (%): 50% and 34%
  Population Fragmented Nuclei (%): 9% and 17%
  Population Healthy Nuclei (%): 75% and 64%
  Population Hoechst High Intensity Objects (%): 0%
  Population Membrane Permeable-Phenotype (%): 6% and 2%
  Population Mitochondria Different-Phenotype (%): 0% and 2%
  Population Mitotic Cells (%): 50% and 65%
  Population Normal (%): 100%
  Population Pyknosed Nuclei (%): 15% and 17%
  Population Tubulin-Different-Phenotype (%): 5% and 10%
  Total Cell Count: 144 and 180
[2]
  Population Apoptotic (%): 22% and 26%
  Population Fragmented Nuclei (%): 4% and 13%
  Population Healthy Nuclei (%): 84% and 71%
  Population Hoechst High Intensity Objects (%): 0%
  Population Membrane Permeable-Phenotype (%): 2% and 5%
  Population Mitochondria Different-Phenotype (%): 0%
  Population Mitotic Cells (%): 77% and 73%
  Population Normal (%): 100%
  Population Pyknosed Nuclei (%): 11% and 15%
  Population Tubulin-Different-Phenotype (%): 8% and 2%
  Total Cell Count: 162 and 152
[3]
  Population Apoptotic (%): 42% and 51%
  Population Fragmented Nuclei (%): 5% and 14%
  Population Healthy Nuclei (%): 80% and 65%
  Population Hoechst High Intensity Objects (%): 0%
  Population Membrane Permeable-Phenotype (%): 1% and 4%
  Population Mitochondria Different-Phenotype (%): 0%
  Population Mitotic Cells (%): 57% and 48%
  Population Normal (%): 100% and 99%
  Population Pyknosed Nuclei (%): 13% and 20%
  Population Tubulin-Different-Phenotype (%): 9% and 11%
  Total Cell Count: 142 and 185
[4]
  Population Apoptotic (%): 20% and 33%
  Population Fragmented Nuclei (%): 9% and 15%
  Population Healthy Nuclei (%): 81% and 73%
  Population Hoechst High Intensity Objects (%): 0%
  Population Membrane Permeable-Phenotype (%): 4% and 3%
  Population Mitochondria Different-Phenotype (%): 0%
  Population Mitotic Cells (%): 80% and 66%
  Population Normal (%): 100%
  Population Pyknosed Nuclei (%): 8% and 11%
  Population Tubulin-Different-Phenotype (%): 9% and 3%
  Total Cell Count: 173 and 156
[5]
  Population Apoptotic (%): 55% and 70%
  Population Fragmented Nuclei (%): 14% and 16%
  Population Healthy Nuclei (%): 73% and 70%
  Population Hoechst High Intensity Objects (%): 0%
  Population Membrane Permeable-Phenotype (%): 5% and 8%
  Population Mitochondria Different-Phenotype (%): 0%
  Population Mitotic Cells (%): 44% and 29%
  Population Normal (%): 99% and 100%
  Population Pyknosed Nuclei (%): 11% and 12%
  Population Tubulin-Different-Phenotype (%): 4% and 7%
  Total Cell Count: 158 and 187
[6]
  Population Apoptotic (%): 54% and 46%
  Population Fragmented Nuclei (%): 7% and 14%
  Population Healthy Nuclei (%): 86% and 76%
  Population Hoechst High Intensity Objects (%): 0%
  Population Membrane Permeable-Phenotype (%): 3% and 2%
  Population Mitochondria Different-Phenotype (%): 0%
  Population Mitotic Cells (%): 45% and 53%
  Population Normal (%): 100%
  Population Pyknosed Nuclei (%): 5% and 9%
  Population Tubulin-Different-Phenotype (%): 4% and 3%
  Total Cell Count: 188 and 164

## COc1cc(N(C)c2ccnc3ccc(C(F)(F)F)cc23)cc(OC)c1OC
[1]
  Population Apoptotic (%): 43% and 38%
  Population Fragmented Nuclei (%): 7% and 10%
  Population Healthy Nuclei (%): 68% and 65%
  Population Hoechst High Intensity Objects (%): 0%
  Population Membrane Permeable-Phenotype (%): 10% and 7%
  Population Mitochondria Different-Phenotype (%): 0%
  Population Mitotic Cells (%): 56% and 61%
  Population Normal (%): 100% and 99%
  Population Pyknosed Nuclei (%): 23% and 24%
  Population Tubulin-Different-Phenotype (%): 21% and 18%
  Total Cell Count: 216 and 225
[2]
  Population Apoptotic (%): 48% and 39%
  Population Fragmented Nuclei (%): 6% and 11%
  Population Healthy Nuclei (%): 77% and 63%
  Population Hoechst High Intensity Objects (%): 0%
  Population Membrane Permeable-Phenotype (%): 4% and 9%
  Population Mitochondria Different-Phenotype (%): 5% and 4%
  Population Mitotic Cells (%): 51% and 60%
  Population Normal (%): 100%
  Population Pyknosed Nuclei (%): 15% and 24%
  Population Tubulin-Different-Phenotype (%): 33% and 40%
  Total Cell Count: 175 and 219
[3]
  Population Apoptotic (%): 48% and 50%
  Population Fragmented Nuclei (%): 7% and 13%
  Population Healthy Nuclei (%): 69% and 59%
  Population Hoechst High Intensity Objects (%): 0%
  Population Membrane Permeable-Phenotype (%): 8% and 4%
  Population Mitochondria Different-Phenotype (%): 1%
  Population Mitotic Cells (%): 51% and 49%
  Population Normal (%): 100% and 99%
  Population Pyknosed Nuclei (%): 23% and 27%
  Population Tubulin-Different-Phenotype (%): 24% and 14%
  Total Cell Count: 229 and 213
[4]
  Population Apoptotic (%): 60% and 54%
  Population Fragmented Nuclei (%): 9% and 12%
  Population Healthy Nuclei (%): 71% and 66%
  Population Hoechst High Intensity Objects (%): 0%
  Population Membrane Permeable-Phenotype (%): 4%
  Population Mitochondria Different-Phenotype (%): 3% and 6%
  Population Mitotic Cells (%): 39% and 45%
  Population Normal (%): 100% and 99%
  Population Pyknosed Nuclei (%): 18% and 20%
  Population Tubulin-Different-Phenotype (%): 27% and 30%
  Total Cell Count: 176 and 216
[5]
  Population Apoptotic (%): 66% and 47%
  Population Fragmented Nuclei (%): 8% and 14%
  Population Healthy Nuclei (%): 73% and 61%
  Population Hoechst High Intensity Objects (%): 0%
  Population Membrane Permeable-Phenotype (%): 1% and 7%
  Population Mitochondria Different-Phenotype (%): 0%
  Population Mitotic Cells (%): 33% and 52%
  Population Normal (%): 100%
  Population Pyknosed Nuclei (%): 18% and 23%
  Population Tubulin-Different-Phenotype (%): 10% and 12%
  Total Cell Count: 229 and 214
[6]
  Population Apoptotic (%): 64% and 75%
  Population Fragmented Nuclei (%): 9% and 12%
  Population Healthy Nuclei (%): 72% and 70%
  Population Hoechst High Intensity Objects (%): 0%
  Population Membrane Permeable-Phenotype (%): 0% and 1%
  Population Mitochondria Different-Phenotype (%): 3% and 5%
  Population Mitotic Cells (%): 35% and 24%
  Population Normal (%): 99% and 100%
  Population Pyknosed Nuclei (%): 18% and 16%
  Population Tubulin-Different-Phenotype (%): 35% and 25%
  Total Cell Count: 173 and 226
